Assay [1] is described as follows: Cytotoxicity against human HT29-AK cells after 72 hrs by MTT assay. The class given is functional, cell-based. Background: Formazan colour is commonly taken as a measure of viable cells.
Assay [2] relates to MDA-MB-231. As to the kind of experiment: Cytotoxicity against human MDA-MB-231 cells after 72 hrs by MTT assay. The assay is classed as functional, cell-based. The conditions noted are these: MDA-MB-231, 72 h.
Assay [3] has as its system MCF7. In words: Cytotoxicity against human MCF7 cells after 72 hrs by MTT assay. The assay is classed as functional, cell-based. The settings on record: MCF7, 72 h.
Assay [4] concerns Plasmodium falciparum. As to the kind of experiment: Antimalarial activity after 48 hrs against chloroquine-sensitive Plasmodium falciparum 3D7 by [3H]hypoxanthine uptake. The class given is functional, organism-based.
The subject of assay [5] is HL-60. As to the kind of experiment: Cytotoxicity against human HL60 cells after 72 hrs by MTT assay. The assay is classed as functional, cell-based. The settings on record: HL-60, 72 h. In outline: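 MTT viability: 2.5 × 10^4 cells/well in triplicate, exposed to 0.01–100 µM compound for 72 h at 37 °C, 5% CO2; MTT 3 h at 37 °C, SDS/DMF lysis 4 h; absorbance 570 nm (reference 590 nm); expressed as % of vehicle-only cells; IC50 from individual inhibition curves; means of three experiments with SD.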

Assay [6] deals with HL-60. As to the kind of experiment: Induction of apoptosis in human HL60 cells assessed as induction of mitochondrial membrane depolarization by tetramethylrhodamine ethyl ester-based flow cytometry. The assay is classed as functional, cell-based. In outline:
(§1)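 HL60 cells treated 24 h; 5 × 10^5 cells washed in HBSS, loaded with 50 nM TMRE in HBSS for 10 min at 37 °C; ≥500 cells read by flow cytometry on FL-2 to score depolarised mitochondria; mean ± SD of three independent experiments, Mann-Whitney U vs drug blank.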
(In flow cytometry, cells or beads pass a laser one at a time.)

The subject of assay [7] is HL-60. In words: Induction of apoptosis in human HL60 cells assessed as induction of mitochondrial membrane depolarization at 1 uM by tetramethylrhodamine ethyl ester-based flow cytometry. The class given is functional, cell-based. In outline:
as §1

The subject of assay [8] is HL-60. As to the kind of experiment: Induction of apoptosis in human HL60 cells assessed as induction of mitochondrial membrane depolarization at 10 uM after 24 hrs by tetramethylrhodamine ethyl ester-based flow cytometry. The class given is functional. In outline: as §1
Assay [9] has as its system HL-60. As to the kind of experiment: Induction of apoptosis in human HL60 cells assessed as accumulation at sub-G0/G1 phase after 24 hrs by propidium iodide-based flow cytometry. The assay is classed as functional, cell-based. In outline: (§2)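 HL60 cells treated 24 h; 1 × 10^6 cells washed in HBSS, fixed in ice-cold 70% ethanol at −20 °C for 2 h, stained with PI (40 µg/mL) plus RNase 0.1 mg/mL and 3.8 mM sodium citrate in PBS, 30 min at 37 °C; ≥5000 cells read on FL-2; sub-G0/G1 fraction from DNA content; mean ± SD of three independent experiments, Mann-Whitney U vs drug blank.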

For assay [10], the system named is HL-60. In words: Induction of apoptosis in human HL60 cells assessed as accumulation at sub-G0/G1 phase at 10 uM after 24 hrs by propidium iodide-based flow cytometry. The assay is classed as functional. In outline: as §2
The subject of assay [11] is HL-60. As to the kind of experiment: Induction of apoptosis in human HL60 cells assessed as caspase-3 activation after 24 hrs by Western blot analysis. The class given is functional, cell-based. In outline:
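HL60 cells treated 24 h with 0.5, 1.0, 5 or 10 µM alongside untreated control; 3 × 10^6 cells washed and sonicated, protein by Bradford; 20 µg per lane denatured 3 min at 95 °C, resolved on 14% SDS–PAGE, transferred to nitrocellulose; read-out pro-caspase-3 (32 kDa) and processed active subunit.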

Assay [12] concerns Nucleic Acid. As to the kind of experiment: Binding affinity to poy A-poly U RNA assessed as change in thermal melting temperature at compound to polynucleotide ratio of 0.3 at pH 7 by […]. The assay is classed as nucleic-acid assay. In outline: (§3)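 Thermal melting of ds-polynucleotides at r = [compound]/[polynucleotide] = 0.3, pH 7 Na cacodylate buffer 0.02 M (I = 0.005 M; poly A–poly T at I = 0.05 M); ΔTm reported, error ±0.5 °C.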

For assay [13], the system named is Nucleic Acid. In words: Binding affinity to poy A-poly T DNA assessed as change in thermal melting temperature at compound to polynucleotide ratio of 0.3 at pH 7 by […]. The class given is nucleic-acid assay. In outline: as §3
Assay [14] relates to Calf thymus DNA. As to the kind of experiment: Binding affinity to calf thymus DNA by fluorimetric binding titration study. The settings on record: Bos taurus. The assay is classed as nucleic-acid assay.
For assay [15], the system named is Nucleic Acid. In words: Binding affinity to poy A-poly U RNA by fluorimetric binding titration study. The assay is classed as nucleic-acid assay.
For assay [16], the system named is Nucleic Acid. As to the kind of experiment: Binding affinity to poy A-poly U RNA assessed as intercalation into double helix by circular dichroism analysis. The class given is nucleic-acid assay. (CD spectra are sensitive to the conformation of chiral molecules.)
Assay [17] concerns Calf thymus DNA. As to the kind of experiment: Binding affinity to calf thymus DNA assessed as intercalation into double helix by circular dichroism analysis. The class given is nucleic-acid assay. The settings on record: Bos taurus. In outline:
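CD spectra of ct-DNA (1 × 10^-5 mol dm^-3) titrated at various r = [compound]/[ctDNA], change followed at 280 nm; induced acridine CD band at ct-DNA 1 × 10^-4 mol dm^-3; pH 7 Na cacodylate buffer, I = 0.05 M.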

Assay [18] deals with Calf thymus DNA. In words: Binding affinity to calf thymus DNA assessed as change in thermal melting temperature at compound to polynucleotide ratio of 0.3 at pH 7 by thermal melting analysis. The settings on record: Bos taurus.

Activity calls are given as the source filed them. The rule behind the calls is not given here.

In the case of `C[C@H]1[C@@H](O)O[C@@H]2O[C@@]3(C)CC[C@H]4[C@H](C)CC[C@@H]1[C@@]24OO3` [ARTENIMOL], the IC50 – broadly, the concentration needed to halve the response being measured – in assay [1] is 16.1 µM; in assay [2] it was 99.8 µM; in assay [3] it was 45.2 µM; in assay [4] it was 0.0023 µM.
As for `COc1ccc2nc3cc(Cl)ccc3c(N3CCN(C(=O)C[C@H]4O[C@@H]5O[C@@]6(C)CC[C@H]7[C@H](C)CC[C@@H]([C@H]4C)[C@@]57OO6)CC3)c2c1`, the 50% inhibitory concentration (IC50) in assay [5] is 0.56 µM; in [1] it was more than 750 µM; in [2], 21.1 µM; in assay [3], 3.51 µM; in assay [4], 0.29 µM.
For `COc1ccc2nc3cc(Cl)ccc3c(NCCCCNC(=O)C[C@H]3O[C@@H]4O[C@@]5(C)CC[C@H]6[C@H](C)CC[C@@H]([C@H]3C)[C@@]46OO5)c2c1`, in that order: 1.58 µM, 247 µM, 43.3 µM, 11.7 µM and 0.0203 µM.
Take `COc1ccc2nc3cc(Cl)ccc3c(NCCCNC(=O)C[C@H]3O[C@@H]4O[C@@]5(C)CC[C@H]6[C@H](C)CC[C@@H]([C@H]3C)[C@@]46OO5)c2c1`: the IC50 turned out to be 3.08 µM in assay [5]; 9.91 µM in [1]; 11.6 µM in assay [2]; 11.8 µM in [3]; 0.0224 µM in assay [4]. The Activity entry in assay [6] is “Dose-dependent effect”; in assay [8], 98%; in assay [9], “Dose-dependent effect”; in assay [10] it was 57%; in assay [11], “Dose-dependent effect”. Besides, the outcome in assay [7] was Active.
As to `COc1ccc2nc3cc(Cl)ccc3c(NCCNC(=O)C[C@H]3O[C@@H]4O[C@@]5(C)CC[C@H]6[C@H](C)CC[C@@H]([C@H]3C)[C@@]46OO5)c2c1`, the ΔTm (as a rule, the change in melting temperature against a reference sample) in assay [12] stood at 2.4 °C; in assay [13] it was 0.6 °C; in assay [18], 3.1 °C. The Ks in assay [14] and in assay [15] was 1 ×10⁶ /M in each case. For the same compound, the outcome in assay [16] and in [17] was inactive. For the same compound, the IC50 worked out at 1.17 µM in assay [5]; 194 µM in assay [1]; 49 µM in [2]; 13.7 µM in assay [3]; 0.00596 µM in assay [4].
As for `COc1ccc2nc3cc(Cl)ccc3c(NCCN)c2c1`, the values for the ΔTm in assay [12], in assay [13] and in assay [18] were 2.2 °C, 2.9 °C and 9.3 °C, respectively. Moreover, the Ks in assay [14] and in assay [15] was 1 ×10⁶ /M throughout. For the same compound, the values for the IC50 in assay [5], in assay [1] and in [2] were 12.5 µM, 6.57 µM and 8.12 µM, respectively.

Values taken from ChEMBL document CHEMBL1153331, “Antitumour and antimalarial activity of artemisinin-acridine hybrids” (Bioorg Med Chem Lett, 2009).
